The source of these data is ChEMBL document CHEMBL1136272, “Development of a presynaptic 5-HT1A antagonist” (Bioorg Med Chem Lett, 2003).

Experiment [1] has as its system Rattus norvegicus. Kind of experiment: In vivo motor activity determined in rat at 1.7 mg/kg of ip administration. Format: functional. Particulars: route intraperitoneal. The procedure, abridged:
(§1)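 Rats dosed i.p. against a saline-treated control group. Social interaction time (s) and total motor activity (counts) were recorded in the same social-interaction session and reported as mean ± SEM, with significance tested against saline control.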

Experiment [2] has as its system Rattus norvegicus. Kind of experiment: Social interaction time determined in vivo rat at 1.7 mg/kg of ip administration. Format: functional. The following applies: route intraperitoneal. An outline of the steps:
as §1

The subject of experiment [3] is Rattus norvegicus. Kind of experiment: In vivo motor activity determined in rat at 1.7 + 1 mg/kg of ip administration. Format: functional. The following applies: route intraperitoneal. An outline of the steps:
as §1

For experiment [4], the system named is Rattus norvegicus. Kind of experiment: Social interaction time determined in vivo in rat at 1.7 + 1 mg/kg of ip administration. Format: functional. Particulars: route intraperitoneal. The procedure, abridged: as §1
The target in experiment [5] is T1, 5-hydroxytryptamine receptor 1A (Rattus norvegicus, UniProt P19327).
T1 sequence (P19327 whole entry): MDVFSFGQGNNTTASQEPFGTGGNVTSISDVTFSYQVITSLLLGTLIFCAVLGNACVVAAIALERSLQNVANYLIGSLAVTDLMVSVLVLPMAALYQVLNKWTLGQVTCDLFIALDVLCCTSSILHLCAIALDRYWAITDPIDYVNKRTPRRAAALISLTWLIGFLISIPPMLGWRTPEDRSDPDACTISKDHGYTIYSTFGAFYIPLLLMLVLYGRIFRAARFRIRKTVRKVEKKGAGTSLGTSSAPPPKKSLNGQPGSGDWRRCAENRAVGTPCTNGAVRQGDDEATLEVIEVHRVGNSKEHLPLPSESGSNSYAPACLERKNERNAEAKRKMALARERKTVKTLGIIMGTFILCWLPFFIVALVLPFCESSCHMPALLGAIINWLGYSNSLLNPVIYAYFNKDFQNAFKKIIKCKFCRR
Put plainly: Inhibition of the 5-hydroxytryptamine 1A receptor in rat dorsal raphe.

In experiment [6] the target is 5-hydroxytryptamine receptor 1B (Rattus norvegicus, UniProt P28564). Put plainly: Inhibitory concentration required against 5-hydroxytryptamine 1B receptor in rat striatum using [3H]5-HT. The experiment is classed as tissue-based.
The target of experiment [7] is Serotonin 2 (5-HT2) receptor (Rattus norvegicus, UniProt P30994+P08909+P14842). Kind of experiment: Inhibitory concentration required against 5-hydroxytryptamine 2 receptor in rat cortex using [3H]spiperone.
Experiment [8] addresses T2, Adrenergic receptor alpha-2 (Rattus norvegicus, UniProt P22086+P19328+P22909).
T2 sequence (P22086 whole entry): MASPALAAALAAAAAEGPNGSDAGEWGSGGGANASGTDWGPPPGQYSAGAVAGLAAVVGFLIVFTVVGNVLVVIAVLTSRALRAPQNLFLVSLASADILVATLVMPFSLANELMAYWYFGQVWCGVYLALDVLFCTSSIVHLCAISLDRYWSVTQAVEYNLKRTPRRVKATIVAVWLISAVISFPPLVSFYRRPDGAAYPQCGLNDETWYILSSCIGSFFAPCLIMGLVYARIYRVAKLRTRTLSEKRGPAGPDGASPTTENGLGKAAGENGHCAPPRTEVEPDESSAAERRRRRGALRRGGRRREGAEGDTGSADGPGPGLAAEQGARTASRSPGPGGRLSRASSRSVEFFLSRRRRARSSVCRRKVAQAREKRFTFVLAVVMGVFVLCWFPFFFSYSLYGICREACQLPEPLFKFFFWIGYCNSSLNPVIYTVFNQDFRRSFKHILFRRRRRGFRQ
T2 sequence (P19328 whole entry): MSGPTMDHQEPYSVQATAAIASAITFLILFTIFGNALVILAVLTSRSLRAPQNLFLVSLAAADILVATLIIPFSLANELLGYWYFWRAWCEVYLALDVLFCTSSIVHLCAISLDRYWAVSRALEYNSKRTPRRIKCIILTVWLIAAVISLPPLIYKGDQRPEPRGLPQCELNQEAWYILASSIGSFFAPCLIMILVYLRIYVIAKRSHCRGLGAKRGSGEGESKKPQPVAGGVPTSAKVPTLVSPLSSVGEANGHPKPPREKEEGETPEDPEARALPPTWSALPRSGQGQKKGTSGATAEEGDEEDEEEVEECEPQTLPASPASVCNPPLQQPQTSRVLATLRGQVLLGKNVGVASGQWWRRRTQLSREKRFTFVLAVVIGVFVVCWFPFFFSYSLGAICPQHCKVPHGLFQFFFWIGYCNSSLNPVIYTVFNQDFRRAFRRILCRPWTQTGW
T2 sequence (P22909 whole entry): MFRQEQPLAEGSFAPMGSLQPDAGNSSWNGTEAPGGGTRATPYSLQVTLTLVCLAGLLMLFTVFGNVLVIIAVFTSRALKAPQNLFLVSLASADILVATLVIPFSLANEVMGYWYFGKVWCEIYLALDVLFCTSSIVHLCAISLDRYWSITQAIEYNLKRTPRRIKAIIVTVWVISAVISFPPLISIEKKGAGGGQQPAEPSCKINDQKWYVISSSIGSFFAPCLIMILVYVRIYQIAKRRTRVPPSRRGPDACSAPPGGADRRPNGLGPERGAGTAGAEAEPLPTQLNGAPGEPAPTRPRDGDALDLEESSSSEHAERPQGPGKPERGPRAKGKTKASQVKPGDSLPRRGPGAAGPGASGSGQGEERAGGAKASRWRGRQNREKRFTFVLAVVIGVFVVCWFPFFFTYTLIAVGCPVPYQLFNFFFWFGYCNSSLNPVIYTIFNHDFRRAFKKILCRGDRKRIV
Put plainly: Inhibitory concentration required against Alpha-2 adrenergic receptor in rat cortex [3H]clonidine.

Experiment [9] concerns the target T3, Adrenergic receptor alpha-1 (Rattus norvegicus, UniProt P15823+P23944+P43140).
T3 sequence (P15823 whole entry): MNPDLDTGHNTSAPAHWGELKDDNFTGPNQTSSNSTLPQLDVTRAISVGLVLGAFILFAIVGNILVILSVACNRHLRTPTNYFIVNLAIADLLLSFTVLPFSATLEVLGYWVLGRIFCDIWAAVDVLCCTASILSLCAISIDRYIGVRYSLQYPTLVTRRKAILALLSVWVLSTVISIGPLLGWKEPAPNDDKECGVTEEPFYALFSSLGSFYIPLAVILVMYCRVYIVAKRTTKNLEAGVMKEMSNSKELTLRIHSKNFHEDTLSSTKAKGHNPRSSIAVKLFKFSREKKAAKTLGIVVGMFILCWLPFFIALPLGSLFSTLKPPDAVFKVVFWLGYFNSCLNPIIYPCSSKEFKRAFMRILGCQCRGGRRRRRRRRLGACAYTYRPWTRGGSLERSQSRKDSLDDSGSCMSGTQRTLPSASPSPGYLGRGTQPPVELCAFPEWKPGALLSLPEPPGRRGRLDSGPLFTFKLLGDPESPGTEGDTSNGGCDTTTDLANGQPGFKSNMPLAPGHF
T3 sequence (P23944 whole entry): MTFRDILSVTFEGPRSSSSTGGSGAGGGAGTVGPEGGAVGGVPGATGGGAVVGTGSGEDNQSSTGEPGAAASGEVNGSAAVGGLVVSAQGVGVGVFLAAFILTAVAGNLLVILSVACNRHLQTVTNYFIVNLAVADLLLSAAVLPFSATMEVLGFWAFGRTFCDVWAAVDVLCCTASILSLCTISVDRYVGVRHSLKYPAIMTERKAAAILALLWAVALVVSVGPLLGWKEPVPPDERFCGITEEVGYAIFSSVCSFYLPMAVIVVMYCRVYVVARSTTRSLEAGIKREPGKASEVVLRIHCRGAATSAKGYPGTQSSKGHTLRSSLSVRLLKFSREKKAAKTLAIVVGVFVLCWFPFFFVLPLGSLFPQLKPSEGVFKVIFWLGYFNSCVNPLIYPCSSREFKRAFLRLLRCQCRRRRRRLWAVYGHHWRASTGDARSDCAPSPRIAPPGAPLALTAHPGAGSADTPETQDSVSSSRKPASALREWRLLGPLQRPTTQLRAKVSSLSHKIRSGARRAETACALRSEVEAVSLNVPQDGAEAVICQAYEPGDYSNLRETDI
T3 sequence (P43140 whole entry): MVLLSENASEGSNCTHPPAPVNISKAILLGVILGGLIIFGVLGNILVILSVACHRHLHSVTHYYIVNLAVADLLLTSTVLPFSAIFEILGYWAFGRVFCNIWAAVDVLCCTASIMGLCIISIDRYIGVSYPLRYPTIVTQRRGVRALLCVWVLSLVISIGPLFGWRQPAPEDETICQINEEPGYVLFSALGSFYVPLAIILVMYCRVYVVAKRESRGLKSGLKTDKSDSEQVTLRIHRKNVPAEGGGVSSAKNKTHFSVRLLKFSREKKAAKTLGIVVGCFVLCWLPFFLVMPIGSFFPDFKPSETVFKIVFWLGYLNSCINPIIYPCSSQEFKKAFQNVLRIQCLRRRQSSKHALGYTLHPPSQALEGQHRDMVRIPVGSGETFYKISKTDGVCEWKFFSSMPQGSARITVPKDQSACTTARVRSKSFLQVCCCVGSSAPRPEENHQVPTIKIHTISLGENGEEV
Kind of experiment: Inhibitory concentration required against alpha-1 adrenergic receptor in rat cortex using [3H]-WB- 4101.

Another experiment deals with D(2) dopamine receptor (Rattus norvegicus, UniProt P61169). Kind of experiment: Inhibitory concentration required against Dopamine receptor D2 in rat striatum. The experiment is classed as tissue-based.
Experiment [10] relates to Rattus norvegicus. Put plainly: In vivo motor activity determined in rat at 0.1 mg/kg of ip administration. The following applies: route intraperitoneal. The experiment is classed as functional. An outline of the steps:
(§2)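 Rat social interaction paradigm with total motor activity counts recorded in the same session. All compounds were given ip, with a saline-treated control group. Combination arms gave a 0.1 mg/kg agent together with a second agent at 1 mg/kg, both ip. Social interaction time (s) and motor counts are reported as mean ± SEM, with significance tested against saline control.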

The subject of experiment [11] is Rattus norvegicus. Kind of experiment: Social interaction time determined in vivo in rat at 0.1 mg/kg of ip administration. The experiment is classed as functional. Particulars: route intraperitoneal. The procedure, abridged:
as §2

For experiment [12], the target named is Sodium-dependent serotonin transporter (Rattus norvegicus, UniProt P31652). Kind of experiment: Inhibitory concentration required against 5-HT uptake in rat cortex.
Experiment [13] has as its system Rattus norvegicus. Kind of experiment: In vivo motor activity determined in rat at 1 mg/kg of ip administration. The experiment is classed as functional. Particulars: route intraperitoneal. An outline of the steps: as §2
For experiment [14], the system named is Rattus norvegicus. Kind of experiment: Social interaction time determined in vivo in rat at 1 mg/kg of ip administration. The experiment is classed as functional. The following applies: route intraperitoneal. An outline of the steps:
as §2

Sodium-dependent serotonin transporter, sequence (P31652 whole entry): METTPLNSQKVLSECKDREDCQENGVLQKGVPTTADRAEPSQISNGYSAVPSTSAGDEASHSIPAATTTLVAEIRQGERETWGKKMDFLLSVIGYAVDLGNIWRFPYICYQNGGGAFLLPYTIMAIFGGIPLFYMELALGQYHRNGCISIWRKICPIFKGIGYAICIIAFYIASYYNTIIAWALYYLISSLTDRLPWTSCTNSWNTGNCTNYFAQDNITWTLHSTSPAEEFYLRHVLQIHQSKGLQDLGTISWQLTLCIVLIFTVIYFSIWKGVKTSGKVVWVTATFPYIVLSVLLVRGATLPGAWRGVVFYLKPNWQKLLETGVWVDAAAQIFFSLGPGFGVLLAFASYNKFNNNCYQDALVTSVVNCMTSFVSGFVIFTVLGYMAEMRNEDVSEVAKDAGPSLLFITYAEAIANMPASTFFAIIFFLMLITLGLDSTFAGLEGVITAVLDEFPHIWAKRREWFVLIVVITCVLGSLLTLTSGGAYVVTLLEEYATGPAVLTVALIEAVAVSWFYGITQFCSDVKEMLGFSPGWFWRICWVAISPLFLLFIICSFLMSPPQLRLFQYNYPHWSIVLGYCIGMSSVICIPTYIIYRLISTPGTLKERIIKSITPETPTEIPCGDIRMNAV
D(2) dopamine receptor, sequence (P61169 whole entry): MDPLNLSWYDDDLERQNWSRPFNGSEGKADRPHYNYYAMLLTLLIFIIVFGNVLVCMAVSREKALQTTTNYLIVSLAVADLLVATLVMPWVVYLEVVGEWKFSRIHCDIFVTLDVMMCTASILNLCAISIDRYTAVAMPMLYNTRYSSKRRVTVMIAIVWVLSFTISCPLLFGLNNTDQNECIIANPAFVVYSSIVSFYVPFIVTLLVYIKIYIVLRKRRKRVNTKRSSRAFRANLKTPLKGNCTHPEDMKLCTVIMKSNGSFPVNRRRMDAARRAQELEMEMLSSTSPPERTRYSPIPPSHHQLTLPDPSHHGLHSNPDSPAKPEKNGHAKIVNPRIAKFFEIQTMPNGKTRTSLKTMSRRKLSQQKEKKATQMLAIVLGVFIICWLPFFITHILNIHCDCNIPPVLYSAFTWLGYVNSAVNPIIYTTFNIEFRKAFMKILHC
5-hydroxytryptamine receptor 1B, sequence (P28564 whole entry): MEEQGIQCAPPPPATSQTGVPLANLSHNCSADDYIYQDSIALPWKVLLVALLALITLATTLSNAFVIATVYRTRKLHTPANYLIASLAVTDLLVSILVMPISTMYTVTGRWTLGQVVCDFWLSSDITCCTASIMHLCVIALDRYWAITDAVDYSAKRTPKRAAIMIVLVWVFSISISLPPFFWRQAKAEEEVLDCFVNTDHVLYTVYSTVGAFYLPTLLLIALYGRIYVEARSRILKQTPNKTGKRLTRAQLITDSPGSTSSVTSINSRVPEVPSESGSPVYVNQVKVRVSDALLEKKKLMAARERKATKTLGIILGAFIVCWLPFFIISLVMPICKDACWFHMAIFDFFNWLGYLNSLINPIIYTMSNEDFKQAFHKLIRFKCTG

As for `CN1C(=O)CN=C(c2ccccc2)c2cc(Cl)ccc21` [DIAZEPAM], in the experiment with Rattus norvegicus [1], the Motor activity is 5100 Counts. The compound also had a Time in the experiment with Rattus norvegicus [2] of 120 s.

Regarding `CN1C(=O)CN=C(c2ccccc2)c2cc(Cl)ccc21.COc1cccc(CN2CCN(C3CCC(O)(c4ccc5c(c4)OCO5)CC3)CC2)c1` (configuration not stated), the Motor activity with Rattus norvegicus [3] worked out at 4900 Counts. For the same compound, the Time in the experiment on Rattus norvegicus [4] was determined as 113 s.

With `OC1(c2ccc3c(c2)OCO3)CCC(N2CCN(Cc3ccccc3)CC2)CC1` (configuration not stated), the half-maximal inhibitory concentration (IC50) in experiment [5] was 20 nM; in [6] it was above 1000 nM; in experiment [7], 11000 nM; in experiment [8], 410 nM; in experiment [9], 700 nM; at D(2) dopamine receptor, 1700 nM. This compound also had an IC50 in experiment [12] above 1000 nM. In addition, in the experiment on Rattus norvegicus [10], the Motor activity is on record as 4700 Counts. This compound also had a Time in the experiment with Rattus norvegicus [11] of 104 s.

For the compound `COc1cccc(CN2CCN(C3CCC(O)(c4ccc5c(c4)OCO5)CC3)CC2)c1` (configuration not stated), the half-maximal inhibitory concentration (IC50) in experiment [5] is 2.2 nM; in experiment [6], above 100000 nM; in [7], 28000 nM; in experiment [8], 1100 nM; in experiment [9] it was 1500 nM; against D(2) dopamine receptor it was 4800 nM. The compound further came in with a half-inhibitory concentration (IC50) in experiment [12] of 3000 nM. In the experiment on Rattus norvegicus [13], this compound showed a Motor activity of 5140 Counts. In the experiment with Rattus norvegicus [14], the Time amounted to 65 s.
